From ChEMBL document CHEMBL1687750, “Nonclinical pharmacokinetics of oseltamivir and oseltamivir carboxylate in the central nervous system” (Antimicrob Agents Chemother, 2009) come the findings set out here.

Data set [1] in a line: Prodrug conversion in human liver S9 fractions assessed as oseltamivir carboxylate generation rate assessed per mg of protein per min. The data set is classed as ADME, subcellular, S9 fraction. In outline: (§1)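 S9 from brain or liver (rat S9 made by homogenizing tissue in ~4 ml Tris-sucrose buffer per g, supernatant after 9,000 × g at 10°C; pooled human brain and liver S9 also used), protein by bicinchoninic acid assay. Oseltamivir: triplicate, 10 μM 14C-oseltamivir final, 1.0 mg S9 protein, 100 mM Tris-HCl pH 7.4, 30 min at 37°C, quenched with TCA-acetonitrile.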

Data set [2] can be described thus: Prodrug conversion in 7 days old male rat brain S9 fractions assessed as conversion of oseltamivir to oseltamivir carboxylate. The data set is classed as ADME, tissue-based. The essentials: as §1
Data set [3] in a line: Prodrug conversion in 42 days old female rat liver S9 fractions assessed as oseltamivir carboxylate generation rate assessed per mg of protein per min. The data set is classed as ADME, subcellular, S9 fraction. In outline: (§2)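 Rat brain or liver S9 (9,000 × g supernatant; 1.0 mg protein) was incubated in triplicate with 10 µM 14C-oseltamivir (final) in 100 mM Tris-HCl pH 7.4 for 30 min at 37°C. Reactions were quenched with TCA-acetonitrile, and the fraction converted to OC was measured by radioflow HPLC with fractionation. Rate was calculated as (pmol/ml substrate × fraction hydrolyzed)/(mg protein/ml × time), minus the no-protein background.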

A short description of data set [4]: Prodrug conversion in 42 days old male rat liver S9 fractions assessed as oseltamivir carboxylate generation rate assessed per mg of protein per min. It is filed as ADME, subcellular, S9 fraction. In outline:
as §2

The nature of data set [5]: Prodrug conversion assessed as oseltamivir carboxylate level in presence of Sf9 cell culture supernatant expressing human recombinant HCE2 after 30 mins. It is filed as ADME. Conditions: sf9, 0.5 h; call rule not given here. In outline:
(§3)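 Culture supernatants from baculovirus-infected Sf9 cells (day 5–7; 1.0 mg/ml protein) were incubated in triplicate with 10 µM 14C-oseltamivir in 100 mM Tris-HCl at 37°C for 30 min. Reactions were quenched with TCA-acetonitrile, then analyzed by HPLC with fraction scintillation counting. Conversion was calculated as OC radioactivity over total radioactivity, corrected for no-enzyme hydrolysis. Wild-type virus and liver S9 served as controls.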

Data set [6] in a line: Prodrug conversion in 42 days old female rat brain S9 fractions assessed as oseltamivir carboxylate generation rate assessed per mg of protein per min. The data set is classed as ADME, tissue-based. In outline: as §2
The nature of data set [7]: Prodrug conversion in commercial brain S9 fractions assessed as paranitrophenol generation rate assessed per mg of protein per min. The data set is classed as ADME.
A short description of data set [8]: Prodrug conversion assessed as oseltamivir carboxylate level in presence of Sf9 cell culture supernatant expressing human recombinant HCE1 after 30 mins. The data set is classed as ADME. Conditions: sf9, 0.5 h. In outline:
as §3

The nature of data set [9]: AUC (0 to infinity) ratio in brain to plasma in non-perfused Sprague-Dawley rat at 30 mg/kg, iv. Conditions: brain and plasma, read-out: Ratio AUC. Set-up: dose 30 mg/kg, route intravenous. The data set is classed as ADME, organism-based. In outline:
(§4)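 Nonfasted adult rats received 30 mg/kg in aqueous 0.9% NaCl (pH 4.0) by slow tail-vein injection over 20–30 s. Groups were sampled at 5 min and 0.25, 0.5, 1, 2, 4 and 8 h, with 4–5 rats per time point, under terminal isoflurane. Blood was taken by heart puncture and CSF from the cisterna magna. Brains were homogenized either unperfused or after transcardial saline perfusion. Samples were assayed by LC-MS/MS, and pooled composite data were analyzed noncompartmentally.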

The nature of data set [10]: Prodrug conversion in 42 days old male rat brain S9 fractions assessed as conversion of oseltamivir to oseltamivir carboxylate. The data set is classed as ADME, subcellular, S9 fraction. In outline: as §2
Data set [11] can be described thus: Prodrug conversion in 7 days old female rat brain S9 fractions assessed as oseltamivir carboxylate generation rate assessed per mg of protein per min. The data set is classed as ADME, tissue-based. In outline:
as §1

The nature of data set [12]: Prodrug conversion in 7 days old male rat liver S9 fractions assessed as conversion of oseltamivir to oseltamivir carboxylate. It is filed as ADME, subcellular, S9 fraction. In outline:
as §1

Data set [13] is described as follows: Prodrug conversion in commercial brain S9 fractions assessed as oseltamivir carboxylate generation rate assessed per mg of protein per min. It is filed as ADME. In outline:
as §1

The nature of data set [14]: Prodrug conversion in commercial liver S9 fractions assessed as conversion of oseltamivir to oseltamivir carboxylate. It is filed as ADME, subcellular, Liver S9 fraction. The essentials:
as §1

Data set [15] in a line: Prodrug conversion in 42 days old female rat liver S9 fractions assessed as conversion of oseltamivir to oseltamivir carboxylate. The data set is classed as ADME, subcellular, S9 fraction. The essentials:
as §2

Data set [16] can be described thus: Prodrug conversion in 7 days old female rat brain S9 fractions assessed as conversion of oseltamivir to oseltamivir carboxylate. The data set is classed as ADME, tissue-based. The essentials:
as §1

Data set [17] relates to Plasma. In words: AUC (0 to infinity) in non-perfused Sprague-Dawley rat plasma at 30 mg/kg. Conditions: in vivo, iv.
Data set [18] in a line: Prodrug conversion in 42 days old female rat liver S9 fractions assessed as paranitrophenol generation rate assessed per mg of protein per min. It is filed as ADME, subcellular, S9 fraction. The essentials:
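Control esterase activity was measured by incubating 100 µM p-nitrophenyl acetate (final) with 0.05 mg rat brain or liver S9 protein in 1.5 ml Tris-HCl pH 7.4 for 1 min at 37°C. Reactions were quenched with acetonitrile, and product was quantified by HPLC-UV against external standards. The no-protein blank rate was subtracted, and rate was expressed per mg protein per min.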

Data set [19] can be described thus: Prodrug conversion in 7 days old male rat brain S9 fractions assessed as paranitrophenol generation rate assessed per mg of protein per min. It is filed as ADME, tissue-based.
Data set [20] concerns Plasma. Kind of data set: Cmax in perfused Sprague-Dawley rat plasma assessed as active metabolite oseltamivir carboxylate level at 30 mg/kg, iv. It is filed as ADME, organism-based. Set-up: dose 30 mg/kg, route intravenous. Conditions: in vivo. The essentials:
as §4

Data set [21] in a line: AUC ratio in brain to plasma in non-perfused Sprague-Dawley rat at 30 mg/kg, iv. It is filed as ADME, organism-based. More on the design: dose 30 mg/kg, route intravenous. Particulars: brain and plasma, read-out: Ratio AUC. In outline: as §4
For data set [22], the system named is Plasma. Kind of data set: Cmax in non-perfused Sprague-Dawley rat plasma assessed as active metabolite oseltamivir carboxylate level at 30 mg/kg, iv. The data set is classed as ADME, organism-based. More on the design: dose 30 mg/kg, route intravenous. Conditions: in vivo. In outline: as §4
Data set [23] can be described thus: Cmax ratio in brain to plasma in non-perfused Sprague-Dawley rat at 30 mg/kg, iv. The data set is classed as ADME, organism-based. More on the design: dose 30 mg/kg, route intravenous. Particulars: brain and plasma. The essentials:
as §4

For another data set, the system named is Rattus norvegicus. Kind of data set: Volume of distribution at steady state in Sprague-Dawley rat assessed as active metabolite oseltamivir carboxylate level at 30 mg/kg, iv. It is filed as ADME, organism-based. Set-up: dose 30 mg/kg, route intravenous. Conditions: in vivo. In outline: (§5)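 Nonfasted Sprague-Dawley rats given 30 mg/kg i.v. in 0.9% NaCl pH 4.0 by tail vein over 20–30 s. Terminal sampling under isoflurane at 5 min, 0.25, 0.5, 1, 2, 4 and 8 h (4–5 rats/time): plasma, CSF, and brain homogenate, with or without saline perfusion. LC-MS/MS. t1/2, Vss and ratios from noncompartmental analysis of pooled composite concentrations.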

The nature of data set [24]: Ratio of drug level in brain to plasma in non-perfused Sprague-Dawley rat at 30 mg/kg, iv. The data set is classed as ADME, organism-based. More on the design: dose 30 mg/kg, route intravenous. Conditions: brain and plasma, read-out: BPR. The essentials:
as §5

Data set [25] concerns Brain. Kind of data set: Cmax in perfused Sprague-Dawley rat brain assessed as active metabolite oseltamivir carboxylate level at 30 mg/kg, iv. The data set is classed as ADME, organism-based. Set-up: dose 30 mg/kg, route intravenous. Particulars: in vivo. The essentials:
as §4

Data set [26] concerns Plasma. In words: Terminal half life in perfused Sprague-Dawley rat plasma assessed as active metabolite oseltamivir carboxylate level at 30 mg/kg, iv. The data set is classed as ADME, organism-based. More on the design: dose 30 mg/kg, route intravenous. Conditions: in vivo. The essentials:
as §5

Data set [27] deals with Plasma. In words: AUC (0 to 8 hrs) after iv dose in perfused Sprague-Dawley rat plasma assessed as active metabolite oseltamivir carboxylate level at 30 mg/kg. Particulars: in vivo.
The subject of data set [28] is Brain. In words: AUC (0 to 8 hrs) after iv dose in non-perfused Sprague-Dawley rat brain assessed as active metabolite oseltamivir carboxylate level at 30 mg/kg. Conditions: in vivo.
A short description of data set [29]: Cmax in perfused Sprague-Dawley rat brain at 30 mg/kg, iv after 0.25 hrs. Set-up: dose 30 mg/kg, route intravenous. It is filed as ADME, organism-based. The essentials: as §4

As to `CCOC(=O)C1=C[C@@H](OC(CC)CC)[C@H](NC(C)=O)[C@@H](N)C1` [OSELTAMIVIR], the Activity in data set [1] is 119 pmol/s; in [2], less than 0.06%; in data set [3] it was 1.37 pmol/s; in [4] it was 2.11 pmol/s; in data set [5], “Not Active”; in data set [6], 0.6 pmol/min/mg. In addition, the Activity in data set [7] was 49 nmol; in data set [8], “Active”; in data set [10], 0.16%; in [11], less than 0.2 pmol/s; in data set [12], 0.1%; in data set [13], 0.32 pmol/min/mg. The Activity in data set [14] was 3.79%; in data set [15] it was 0.41%; in data set [16], less than 0.06%; in data set [18] it was 1001 nmol; in [19], 80 nmol. The Kp in data set [9] was determined as 0.24. The same compound showed an AUC in the data set with Plasma [17] of 5330.

What is called Cmax is the maximum level reached in the sampled fluid or tissue. One may read the Vdss as a proportionality between amount in the body and measured concentration, not a real space. `CCC(CC)O[C@@H]1C=C(C(=O)O)C[C@H](N)[C@H]1NC(C)=O` [OSELTAMIVIR CARBOXYLATE]: the Cmax in the data set on Plasma [20] stood at 6300 ng/mL; with Plasma [22], 6880 ng/mL; with Brain [25], 75.5 ng/g; in data set [29], 75.5 ng/g. Further, the values for the Kp in data set [21], in data set [23] and in data set [24] were 0.01, 0.02 and 0.02, respectively. Further, the Vdss in the data set with Rattus norvegicus was 0.8 L/kg. In addition, the “beta t1/2” value with Plasma [26] came out at 1.71 h. For the same compound, the AUC is given as 12800 in the data set with Plasma [27] and 145 in the data set on Brain [28].
